Assay results taken from ChEMBL document CHEMBL1136985, “New pyridinone derivatives as potent HIV-1 nonnucleoside reverse transcriptase inhibitors” (J Med Chem, 2009).

What was measured:
[1] = tested on: Human immunodeficiency virus 1; assay: Antiviral activity against wild type HIV1 NL4-3 in human HeLaP4 cells assessed as beta-galactosidase activity after 48 hrs; assay type: functional, organism-based; details: Human immunodeficiency virus 1, NL4-3, HeLaP4, 48 h
Summary of the method: (§1)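 Cells plated at 5000/well, incubated 48 h, then medium replaced with compound (0.00128 to 4 µM). Infection 4 h later with cell-free NL4-3 virus equivalent to 100 ng p24. At 48 h postinfection cells lysed in PBS with 0.1% NP-40 and 5 mM MgCl2. β-Galactosidase read with chlorophenol red β-D-galactopyranoside. EC50 taken from dose-response curves.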

[2] = Selectivity index, ratio of CC50 for human HeLaP4 cells to EC50 for HIV1 NL4-3; assay type: toxicity, cell-based; details: read-out: Ratio CC50/EC50
Summary of the method: (§2)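 Viability by WST-1 absorbance at 570 nm relative to drug-free control. Divided by EC50 from the 48 h β-galactosidase infection assay with NL4-3 in the same cell type.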

[3] = Selectivity index, ratio of CC50 for human TZM-b1 cells to EC50 for HIV1 NL4-3; assay type: toxicity, cell-based; details: read-out: Ratio CC50/EC50; summary of the method: as §2
[4] = tested on: Human immunodeficiency virus 1; assay: Antiviral activity against wild type HIV1 NL4-3 in human TZM-b1 cells assessed as beta-galactosidase activity after 48 hrs; assay type: functional, organism-based; details: Human immunodeficiency virus 1, NL4-3, TZM-b1, 48 h; summary of the method: as §1
[5] = tested on: Human immunodeficiency virus 1; assay: Antiviral activity against HIV1 NL4-3 with double K103N/L100I mutant in human MT4 cells assessed as inhibition of virus-induced cytopathicity after 5 days by multiple round replication assay; assay type: functional, organism-based; details: Human immunodeficiency virus 1, NL4-3, MT4, 120 h
Summary of the method: (§3)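 MT-4 human T-cells, cultured in RPMI 1640 with 10% heat-inactivated FBS at 37 °C, 5% CO2, infected with HIV-1 NL4-3-derived mutant strains, then exposed to a range of compound concentrations. After 5 days, viability of infected and mock-infected cells read by WST-1 tetrazolium cleavage.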

[6] = tested on: Human immunodeficiency virus 1; assay: Antiviral activity against HIV1 NL4-3 with Y181C mutant in human TZM-b1 cells assessed as beta-galactosidase activity after 48 hrs by single round replication assay; assay type: functional, organism-based; details: Human immunodeficiency virus 1, NL4-3, TZM-b1, 48 h
Summary of the method: (§4)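 TZM-bl cells (DMEM, 5% heat-inactivated FBS) plated at 5000 cells/well and grown 48 h. Medium replaced with compound at 0.00128–4 µM. After 4 h, cells infected with NL4-3-derived RT-mutant virus equal to 100 ng p24. Virus stocks came from HEK293 cells transfected with sequence-verified mutant clones. At 48 h, cells lysed in PBS/0.1% NP-40/5 mM MgCl2 and β-galactosidase read with CPRG. EC50 taken from dose-response curves.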

[7] = tested on: Human immunodeficiency virus 1; assay: Antiviral activity against HIV1 NL4-3 with K103N/V108I double mutant in human TZM-b1 cells assessed as beta-galactosidase activity after 48 hrs by single round replication assay; details: Human immunodeficiency virus 1, NL4-3, TZM-b1, 48 h
[8] = tested on: Human immunodeficiency virus 1; assay: Antiviral activity against HIV1 NL4-3 in human TZM-b1 cells assessed as beta-galactosidase activity after 48 hrs by single round replication assay; details: Human immunodeficiency virus 1, NL4-3, TZM-b1, 48 h
[9] = tested on: Human immunodeficiency virus 1; assay: Antiviral activity against HIV1 NL4-3 with K103N/L100I double mutant in human TZM-b1 cells assessed as beta-galactosidase activity after 48 hrs by single round replication assay; assay type: functional, organism-based; details: Human immunodeficiency virus 1, NL4-3, TZM-b1, 48 h; summary of the method: as §4
[10] = tested on: Human immunodeficiency virus 1; assay: Antiviral activity against HIV1 NL4-3 with Y181C mutant in human MT4 cells assessed as inhibition of virus-induced cytopathicity after 5 days by multiple round replication assay; assay type: functional, organism-based; details: Human immunodeficiency virus 1, NL4-3, MT4, 120 h; summary of the method: as §3
[11] = tested on: Human immunodeficiency virus 1; assay: Antiviral activity against HIV1 NL4-3 with K103N mutant in human TZM-b1 cells assessed as beta-galactosidase activity after 48 hrs by single round replication assay; assay type: functional, organism-based; details: Human immunodeficiency virus 1, NL4-3, TZM-b1, 48 h; summary of the method: as §4
[12] = tested on: Human immunodeficiency virus 1; assay: Antiviral activity against HIV1 NL4-3 with K103N mutant in human MT4 cells assessed as inhibition of virus-induced cytopathicity after 5 days by multiple round replication assay; assay type: functional, organism-based; details: Human immunodeficiency virus 1, NL4-3, MT4, 120 h; summary of the method: as §3
[13] = tested on: Human immunodeficiency virus 1; assay: Antiviral activity against HIV1 NL4-3 with L100I/V108I double mutant in human TZM-b1 cells assessed as beta-galactosidase activity after 48 hrs by single round replication assay; assay type: functional, organism-based; details: Human immunodeficiency virus 1, NL4-3, TZM-b1, 48 h; summary of the method: as §4
[14] = tested on: Human immunodeficiency virus 1; assay: Antiviral activity against wild type HIV1 NL4-3 in human MT4 cells assessed as inhibition of virus-induced cytopathicity after 5 days by multiple round replication assay; assay type: functional, organism-based; details: Human immunodeficiency virus 1, NL4-3, MT4, 120 h
Summary of the method: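 MT-4 T cells in RPMI 1640 with 10% FBS were infected with NL4-3 (wild type or RT mutants) and exposed to a range of compound concentrations. After 5 days, viability of infected and mock-infected cells was read by WST-1 cleavage, giving EC50 against viral cytopathicity and CC50 together.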

[15] = tested on: Human immunodeficiency virus 1; assay: Antiviral activity against HIV1 NL4-3 with L100I mutant in human MT4 cells assessed as inhibition of virus-induced cytopathicity after 5 days by multiple round replication assay; assay type: functional, organism-based; details: Human immunodeficiency virus 1, NL4-3, MT4, 120 h; summary of the method: as §3
[16] = tested on: Human immunodeficiency virus 1; assay: Antiviral activity against HIV1 NL4-3 with L100I mutant in human TZM-b1 cells assessed as beta-galactosidase activity after 48 hrs by single round replication assay; assay type: functional, organism-based; details: Human immunodeficiency virus 1, NL4-3, TZM-b1, 48 h; summary of the method: as §4
[17] = tested on: Human immunodeficiency virus 1; assay: Antiviral activity against HIV1 NL4-3 with K103N/Y181C double mutant in human TZM-b1 cells assessed as beta-galactosidase activity after 48 hrs by single round replication assay; details: Human immunodeficiency virus 1, NL4-3, TZM-b1, 48 h
[18] = tested on: Human immunodeficiency virus 1; assay: Antiviral activity against HIV1 NL4-3 with V108I mutant in human TZM-b1 cells assessed as beta-galactosidase activity after 48 hrs by single round replication assay; assay type: functional, organism-based; details: Human immunodeficiency virus 1, NL4-3, TZM-b1, 48 h; summary of the method: as §4
[19] = biological target: Human immunodeficiency virus type 1 reverse transcriptase (Human immunodeficiency virus 1) (UniProt Q72547); assay: Inhibition of recombinant HIV1 reverse transcriptase assessed as residual activity at 10 uM by […] incorporation assay relative to control
Summary of the method: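 Recombinant HIV-1 RT, compound at 10 µM final (from DMSO). Incubated 10 min at 37 °C, then collected on DEAE filters and washed. Counted by phosphorimager; activity expressed relative to uninhibited RT.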

[20] = tested on: Human immunodeficiency virus 1; assay: Antiviral activity against HIV1 NL4-3 with Y181C mutant in human HeLaP4 cells assessed as beta-galactosidase activity after 48 hrs by single round replication assay; assay type: functional, organism-based; details: Human immunodeficiency virus 1, NL4-3, HeLaP4, 48 h

Structure (SMILES): CCOC(=O)c1c(OC2CC(C)(C)CC(C)(C)C2)c(CC)c(C)[nH]c1=O
- EC50 [1]: 258 nM
- selectivity ratio [2]: 112

Structure (SMILES): CCOC(=O)c1c(S[C@@H]2C[C@H](C)C[C@H](C)C2)c(CC)c(C)[nH]c1=O
- selectivity ratio [3]: 862
- EC50 [4]: 116 nM

Structure (SMILES): CCc1c(C)[nH]c(=O)c(N)c1O[C@@H]1C[C@H](C)C[C@H](C)C1
- EC50 [1]: 1200 nM
- selectivity ratio [2]: 83

Structure (SMILES): CCc1c(C)[nH]c(=O)c(C(=O)O)c1OC1CCCCC1
- EC50 [1]: > 10000 nM

Structure (SMILES): CCc1c(C)[nH]c(=O)c(CC)c1O[C@@H]1C[C@H](C)C[C@H](C)C1
- EC50 [5]: 145 nM
- EC50 [6]: 15 nM
- EC50 [7]: 107 nM
- EC50 [8]: 5400 nM
- EC50 [9]: 81 nM
- EC50 [10]: 49 nM
- selectivity ratio [3]: > 67000
- EC50 [11]: 5 nM
- EC50 [12]: 26 nM
- EC50 [4]: < 1 nM
- EC50 [13]: 115 nM
- EC50 [14]: 2 nM
- EC50 [15]: 27 nM
- EC50 [16]: 6 nM
- EC50 [17]: 359 nM

Structure (SMILES): Cc1ccnc2c1NC(=O)c1cccnc1N2C1CC1 [NEVIRAPINE]
- EC50 [6]: > 10000 nM
- EC50 [7]: > 10000 nM
- EC50 [8]: > 10000 nM
- EC50 [9]: > 10000 nM
- EC50 [18]: 792 nM
- EC50 [11]: 3300 nM
- EC50 [4]: 39 nM
- EC50 [13]: > 10000 nM
- EC50 [16]: 252 nM

Structure (SMILES): CCOC(=O)c1c(OC2CCCC(C)C2C)c(CC)c(C)[nH]c1=O (stereo unspecified)
- EC50 [1]: 13 nM
- selectivity ratio [2]: 2620

Structure (SMILES): CCOC(=O)c1c(OC2CCCCCC2)c(CC)c(C)[nH]c1=O
- Activity [19]: 34.6%
- selectivity ratio [3]: 205
- EC50 [4]: 390 nM

Structure (SMILES): CCOC(=O)c1c(OC2CCCCCCC2)c(CC)c(C)[nH]c1=O
- Activity [19]: 24%
- selectivity ratio [3]: 83
- EC50 [4]: 700 nM

Structure (SMILES): CCc1c(C)[nH]c(=O)c([N+](=O)[O-])c1O[C@@H]1C[C@H](C)C[C@H](C)C1
- EC50 [6]: 279 nM
- EC50 [7]: > 10000 nM
- EC50 [8]: > 10000 nM
- EC50 [9]: > 10000 nM
- selectivity ratio [3]: > 37000
- EC50 [18]: 2 nM
- EC50 [11]: 177 nM
- EC50 [4]: < 1 nM
- EC50 [13]: 8300 nM
- EC50 [16]: 9 nM

Structure (SMILES): CCOC(=O)c1c(OC2CCCCC2Cl)c(CC)c(C)[nH]c1=O (stereo unspecified)
- EC50 [1]: > 3000 nM
- selectivity ratio [2]: < 33

Structure (SMILES): CCc1c(C)[nH]c(=O)c(N(C)C)c1O[C@@H]1C[C@H](C)C[C@H](C)C1
- EC50 [6]: 177 nM
- EC50 [7]: > 10000 nM
- EC50 [8]: > 10000 nM
- EC50 [9]: 2900 nM
- selectivity ratio [3]: > 66000
- EC50 [18]: 6 nM
- EC50 [11]: 14 nM
- EC50 [4]: < 1 nM
- EC50 [13]: 1600 nM
- EC50 [16]: 28 nM
- EC50 [17]: 245 nM

Structure (SMILES): CCc1c(C)[nH]c(=O)c(C)c1O[C@@H]1C[C@H](C)C[C@H](C)C1
- EC50 [6]: 893 nM
- EC50 [7]: 5100 nM
- EC50 [8]: > 10000 nM
- EC50 [9]: 1400 nM
- selectivity ratio [3]: 40000
- EC50 [18]: 121 nM
- EC50 [11]: 142 nM
- EC50 [4]: 2 nM
- EC50 [13]: 833 nM
- EC50 [16]: 203 nM
- EC50 [17]: 1200 nM

Structure (SMILES): CCOC(=O)c1c(O[C@@H]2C[C@H](C)C[C@H](C)C2)c(CC)c(C)[nH]c1=O
- EC50 [8]: > 10000 nM
- EC50 [1]: 36 nM
- EC50 [20]: 2000 nM
- selectivity ratio [2]: 1780
- EC50 [18]: 5900 nM
- EC50 [11]: > 10000 nM
- EC50 [16]: 2200 nM

Structure (SMILES): CCOC(=O)c1c(OC2CC(C)CC(C)C2)c(CC)c(C)[nH]c1=O (stereo in doubt; 10B)
- EC50 [1]: 85 nM
